Experimental findings from PMC10234622 (Matrix biology : journal of the International Society for …, 2022) are described below.

In assay [1] the test system is Aspn in 3T3 embryonic fibroblasts. The assay is described as follows: Aspn expression and release in 3T3 embryonic fibroblasts, western blot. The class given is cell-based. Conditions: TGFβ1 5 ng/ml, 24 h; n = 4. Put shortly:
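3T3 fibroblasts were grown in DMEM (10 mM glucose, 10% FBS, pH 7.4) and given vehicle or TGFβ1 5 ng/ml for 24 h. Intracellular Aspn came from cell lysates and extracellular Aspn from the collected media. Equal protein (Bradford) was run on 4–12% Bis-Tris gels and transferred to nitrocellulose. Blots were blocked in 5% milk 45 min, probed with anti-ASPN 1:1000 overnight at 4 °C, then peroxidase secondary 2 h RT; n = 4.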

Assay [2] relates to Aspn in differentiated H9c2 cardiomyocytes. The assay is described as follows: Aspn expression and release in H9c2 cardiomyocytes. It is filed as cell-based. Conditions: TGFβ1 stimulation of cardiomyocytes.
Assay [3] addresses FITC-labeled ASPN peptide (FITC-ε-Ahx-Asporin) (mouse). The assay is described as follows: MST.
The subject of assay [4] is differentiated H9c2 cardiomyocytes. Nature of the assay: TUNEL staining after hypoxia/reoxygenation. The class given is cell-based. The conditions noted are these: rASPN treatment; hypoxia-reoxygenation. The method in brief: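 H9c2 cells were differentiated for 5 days (1% FBS, 1 nM retinoic acid) and given vehicle or rASPN 1 nM for 24 h. Hypoxia 2 h and reoxygenation 2 h followed. Cells were fixed in 2% PFA 15 min RT, permeabilized with 0.1% Triton X-100, TUNEL-labelled with fluorescein and counterstained with DAPI. TUNEL-positive nuclei were counted over many fields of 10–15 cells and expressed as a ratio to DAPI-stained cells; mean with SD.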

Assay [5] shares this test system. Nature of the assay: LDH release after hypoxia/reoxygenation. Conditions: rASPN 1 nM for 24 hrs prior to hypoxia (2 hrs) and reoxygenation (2 hrs); n = 4. It is filed as cell-based. On the technique in general: LDH leaks from cells whose membrane has failed.
Another assay deals with H9c2 cardiomyocytes. Nature of the assay: Seahorse respirometry on differentiated H9c2 cardiomyocytes. It is filed as cell-based. The conditions noted are these: rASPN 1 nM for 24 hrs, vs vehicle, n = 3. The method in brief:
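H9c2 cells were seeded at 15,000/well and differentiated for 5 days, then given vehicle or rASPN 1 nM for 24 h. Medium was switched to XF base with glucose, pyruvate and glutamine, and cells equilibrated 45 min at 37 °C without CO₂. OCR was recorded at several time points, basally and after sequential oligomycin, FCCP and antimycin A/rotenone. Parameters were calculated from traces; mean with SD, n = 3, unpaired t-test.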

The test system of assay [6] is differentiated H9c2 cardiomyocytes. Nature of the assay: MitoSOX staining, ROS after hypoxia-reoxygenation. Conditions: rASPN. The class given is cell-based. Put shortly: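 H9c2 cells were differentiated for 5 days in DMEM with 1% FBS and 1 nM retinoic acid. They were given vehicle or rASPN, then simulated hypoxia-reoxygenation; control cells stayed under normal culture. Cells were stained with MitoSOX red and imaged by fluorescence microscopy. Intensity was expressed relative to control; mean with SD, one-way ANOVA with Tukey's test.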

The term Kd denotes a measure of binding affinity in units of concentration. The low end stands for higher affinity, the high end for lower affinity.

Turning to TGFβ1: Transforming growth factor β1, in assay [1], the “expression of Aspn (intracellular)” value is “increased expression” and the “release of Aspn into extracellular media” value was “increased release of Aspn”. Further, the “Aspn induction or release in extracellular media” value in assay [2] is on record as “no significant induction or any release in extracellular media”.

Turning to “recombinant mouse TGFβ-1 protein (from UniProt P04202 279-390) (ligand)”, in assay [3], the Kd was determined as 15 nM.

B1: rASPN: Recombinant asporin protein (protein, UniProt Q9BXN1 33-380, looked up)
Asporin: DMEDTDDDDDDDDDDDDDDEDNSLFPTREPRSHFFPFDLFPMCPFGCQCYSRVVHCSDLGLTSVPTNIPFDTRMLDLQNNKIKEIKENDFKGLTSLYGLILNNNKLTKIHPKAFLTTKKLRRLYLSHNQLSEIPLNLPKSLAELRIHENKVKKIQKDTFKGMNALHVLEMSANPLDNNGIEPGAFEGVTVFHIRIAEAKLTSVPKGLPPTLLELHLDYNKISTVELEDFKRYKELQRLGLGNNKITDIENGSLANIPRVREIHLENNKLKKIPSGLPELKYLQIIFLHSNSIARVGVNDFCPTVPKMKKSLYSAISLFNNPVKYWEMQPATFRCVLSRMSVQLGNFGM
Regarding B1, the “percent TUNEL positive cells” value in assay [4] was “reduced percent TUNEL positive cells”. Moreover, the “cell death (LDH release)” value in assay [5] is recorded as “reduced cell death”. For the same molecule, in the assay on H9c2 cardiomyocytes (FCCP as uncoupler), the maximal respiration result was “significant increase” and the spare respiratory capacity entry is given as “significant increase”. Moreover, in the assay on H9c2 cardiomyocytes, the ATP production entry was “increased basal OCR and ATP production”; the “basal OCR” value is “increased basal OCR”; the “non-mitochondrial OCR” value is on record as “reducing”. Also, the “ROS production (MitoSOX)” value in assay [6] was “significantly reduced”.
